CHRM1 PAM = potentiates human M1 receptor response to acetylcholine | P11229 | CHO-K1 hM1, Fluo-8 calcium fluorescence, ACh EC20; 0% = ACh EC20, 100% = maximal ACh | activation, % at 3 µM | 360,000 tested, 0.088% active | AID 588819; in the data active = activation above about 19%, passing the limit was not always enough
Target sequence (P11229 whole entry, looked up): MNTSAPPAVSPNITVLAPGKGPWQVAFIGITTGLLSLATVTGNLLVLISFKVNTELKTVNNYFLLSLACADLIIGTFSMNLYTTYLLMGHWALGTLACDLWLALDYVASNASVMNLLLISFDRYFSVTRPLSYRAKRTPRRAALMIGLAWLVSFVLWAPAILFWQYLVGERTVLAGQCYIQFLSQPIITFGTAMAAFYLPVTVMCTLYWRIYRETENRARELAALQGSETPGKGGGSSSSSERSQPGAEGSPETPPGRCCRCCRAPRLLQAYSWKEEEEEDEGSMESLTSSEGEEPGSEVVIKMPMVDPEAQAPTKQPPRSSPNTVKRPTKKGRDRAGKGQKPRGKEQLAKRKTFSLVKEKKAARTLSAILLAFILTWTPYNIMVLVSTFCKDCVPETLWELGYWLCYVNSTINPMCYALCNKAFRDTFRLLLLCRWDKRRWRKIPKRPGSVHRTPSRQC
M5 PAM = potentiates acetylcholine response at human M5 receptor | activation, % at 3 µM | AID 624038 | 360,000 tested, 0.3% active | P08912 | CHO-K1 hM5, Fluo-8 calcium, ACh EC20 PAM; 0% = ACh EC20, 100% = ACh EC100;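 active = activation above the run cutoff, the mean activation of all test compounds plus 3 SD, cut at about 18% in these data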
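system = human M5 receptor in CHO-K1 cells | compound = one concentration, 3 µM final (nominal) | schedule = Post-acetylcholine fluorescence recording 140 s | signal = Fluo-8 calcium dye fluorescence, kinetic read | benchmarks = low control EC20 acetylcholine (0%), high control EC100 acetylcholine (100%) | repeats = singlicate, one well per test compound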
CHRM1 agonist = human M1 muscarinic receptor agonism; P11229; CHO-K1 hM1, Fluo-8 calcium fluorescence, agonist mode; 0% DMSO, 100% acetylcholine EC100; activation, % at 3 µM; 360,000 tested, 0.33% active; AID 588814;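 active = activation above the run's mean compound activation plus 3 SD, cut at about 16% in these data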;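 note: peak over basal fluorescence ratio within a 140 s kinetic read after compound addition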
M5 ag = agonists of human muscarinic M5 receptor (CHRM5) | P08912 | CHO-K1 hM5 cells, Fluo-8 calcium fluorescence; 0% DMSO wells, 100% maximal acetylcholine response | activation, % at 3 µM | 360,000 tested, 0.19% active | AID 624037;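 active = activation above the run's mean over test compounds plus 3 SD, cut at about 23% in these data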;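 note: signal is peak over basal fluorescence ratio across the kinetic read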
M1 antag = human CHRM1 antagonism; P11229; CHO-K1 hM1, Fluo-8 calcium fluorescence, ACh EC80 antagonist; inhibition, % at 3 µM; 360,000 tested, 1.3% active; AID 588852;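 active = percent inhibition above its own plate's cutoff, namely the mean of that plate's compound wells plus 3 SD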;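 note: peak over basal fluorescence ratio during 140 s after agonist addition; 0% = ACh EC80 plus DMSO and 100% = DMSO alone without agonist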
CHRM5 antagonist = CHRM5 antagonism in calcium assay. P08912. 360,000 tested, 0.59% active. inhibition, % at 3 µM. CHO-hM5 cells, Fluo-8 calcium fluorescence, ACh EC80;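 active = inhibition above a per-plate cutoff, the mean of that plate's test compounds plus 3 SD, cut at about 27% in these data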;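 note: 0% = acetylcholine EC80 with DMSO and 100% = DMSO without agonist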
* marks the source's active call; other numbers are inactive results; . = no result shown. Only some compounds are listed: those with a hit (about 2% of all), similar ones and a draw of the others.

SMILES	CHRM1 PAM	M5 PAM	CHRM1 agonist	M5 ag	M1 antag	CHRM5 antagonist
O=c1c2ccccc2nc(SCc2ccc([N+](=O)[O-])cc2)n1-c1ccccc1	23*	-6	-3	-2	12	7
CCc1ccc(NC(=O)C(CC)c2ccccc2)cc1 (centres undefined)	-6	-2	26*	24*	17	2
CC1=NN(c2ccccc2)C(=O)/C1=C\C=C1/N(C)c2ccccc2C1(C)C	-12	-16	23*	36*	26*	18
COc1cc(OC)c(NS(=O)(=O)c2cc(C(=O)NCCCN3CCOCC3)ccc2C)cc1Cl	9	-5	-7	-1	-17	6
CCC(C)(C)n1nnnc1C(c1ccc(C)cc1)N1CCN(C(=O)c2ccco2)CC1 (centres undefined)	4	35*	-2	-8	2	-10
O=C(CSc1nc(N2CCOCC2)nc(N2CCOCC2)n1)Nc1ccc([N+](=O)[O-])cc1	10	22*	2	2	-9	-23
O=C(C[n+]1cc(-c2ccccc2)n2c1CCC2)N1c2ccccc2Sc2ccccc21	-26	-19	-8	-10	99*	52*
CCOC(=O)Cn1c(=O)oc2cc(S(=O)(=O)NC3CCCCC3)ccc21	-20	-11	-1	2	32*	11
Cc1cc(C(=O)COC(=O)c2n[nH]c(=O)c3ccccc23)c(C)n1C	-12	6	-1	3	28*	-2
COc1cc(/C=C(/NC(=O)c2ccccc2)C(=O)N2CCOCC2)c([N+](=O)[O-])cc1OC	10	-6	-1	-2	-8	29*
CN(CCc1ccccc1)C(=O)CC1C(=O)NCCN1Cc1ccccn1 (centres undefined)	4	5	-4	0	2	-4
OC1CCN(Cc2ccc(OCc3ccccc3)cc2)CC1	-15	3	-11	-5	16	-1
CCOc1ccc(NC(=NCc2ccc3c(c2)OCO3)SC2CC(=O)N(c3ccc(OCC)cc3)C2=O)cc1 (centres undefined)	8	19*	1	-4	-5	-10
CC(C)(C#CC(O)(c1ccccc1)c1ccccc1)N1CCCC1	-23	-16	-5	-11	99*	69*
OCc1ccccc1-c1nc(NCC2CC2)nc2ccsc12	-4	-1	-10	-4	-7	8
CCN(CC)CC(=O)N1c2ccccc2Sc2ccccc21	-28	-18	-9	-5	101*	92*
CCOC(=O)/C(C#N)=N/Nc1ccc(S(=O)(=O)N2CCc3ccccc32)cc1	-5	-14	-1	4	12	27*
CCOC(=O)N1CCN(C(=O)C[C@@H]2C[C@@]3(C(=O)OCC)CCCC=C3N(CCC3=CCCCC3)C2=O)CC1	.	1	.	2	.	-7
O=C1CC(c2cccnc2)c2cc3c(cc2N1)OCCO3 (centres undefined)	-9	-8	-1	1	39*	7
CCCCNc1c(-c2cccc(-c3cc(C(C)=O)cs3)c2)nc2ccc(C)cn12	-18	-35	-6	-5	37*	20
Cc1ccc(N2CCC3CC2c2cc(-c4ccc(C(F)(F)F)cc4)ccc23)cc1 (centres undefined)	-14	3	-2	2	23	-1
O=C(NC(c1ccc(F)cc1)c1ccc2ccccc2n1)C1CCN(Cc2cccc(C(F)(F)F)c2)CC1 (centres undefined)	-6	-6	-6	-2	6	-3
CCn1c(NCc2ccc(N(C)C)cc2)nc2ccccc21	-1	18*	-1	-7	10	-3
C[C@@]12C(=O)Nc3cc(Cl)ccc3C(=O)N1[C@H]1c3cc(Cl)ccc3OC[C@@H]1[C@@H]2c1ccccc1	-1	-7	-5	-2	-4	10
CN(Cc1cnc2nc(N)nc(N)c2n1)c1ccc(C(=O)NC(CCC(=O)O)C(=O)O)c2ccccc12 (centres undefined)	17	-9	3	-2	-9	16
SMILES	CHRM1 PAM	M5 PAM	CHRM1 agonist	M5 ag	M1 antag	CHRM5 antagonist
CC(C)CNC(=O)C1C(=O)Nc2ccccc2C(=O)N1C1CCCCC1 (centres undefined)	.	-2	.	1	.	9
O=C(CSc1nnc(Cn2nnc3ccccc32)o1)N(Cc1ccc(Cl)cc1)c1ccccc1	-12	-18	1	2	20*	30*
CCC(O)CNC(=O)NC(=C(Cl)Cl)c1ccc(C)c(F)c1 (centres undefined)	15	22*	-7	0	-10	5
O=C1C=CC(=Nc2ccc3c(c2)Cc2cc(F)ccc2-3)O1	1	13	-6	-8	-11	-1
CC(=O)c1cccc(NS(=O)(=O)c2cc(OCC(N)=O)c(C)cc2Cl)c1	0	0	-4	2	1	-2
N#Cc1ccc(CN2CCN(C(=O)C3CC(=O)N(c4ccc5c(c4)OCCO5)C3)CC2)cc1 (centres undefined)	9	3	-2	1	-19	-2
c1ccc2c(c1)OCC(CNc1ncnc3sccc13)O2 (centres undefined)	-11	-17	1	6	22	35*
COc1ccccc1N(C)S(=O)(=O)c1ccc(C(=O)Nc2ccc(C(N)=O)cc2)cc1	2	-22	-2	2	-1	9
CCCCCCCCN1C(=O)[C@H](CC(=O)NCCCC)C[C@@]2(C(=O)OC)CC(C)(C)CC=C12	.	-2	.	-2	.	-14
CN(C)CCN1CCN(C2CN(Cc3ccccc3)S(=O)(=O)C2)CC1 (centres undefined)	8	5	-2	1	1	-14
O=C(Nc1ccc(F)cc1)C(CCc1ccccc1)N1CCN(c2cccc(C(F)(F)F)n2)CC1 (centres undefined)	.	-12	.	-3	.	11
CC1CCCN(Cc2ccc(OCc3ccccc3)cc2)C1 (centres undefined)	-30	-4	-9	-6	73*	3
CCN(CC)CCC(O)(c1ccccc1)C1CCCCC1 (centres undefined)	-30	-33	-10	-22	100*	89*
CCCCN1C(=O)C(=O)N(CC(=O)Nc2ccccc2C(C)=O)C1=O	12	7	-3	0	-10	5
CN(CC(=O)Nc1ccc(C#N)cc1)Cc1ccc(Cl)cc1Cl	-12	-23	-4	-6	10	27*
CCn1c(=O)c(C(=O)NNC(=O)c2ccccc2F)c(O)c2ccccc21	17	5	10	-1	-10	3
COc1cc2c(C#N)c(N3CCCCC3)nc(N)c2c(N)n1	7	3	-2	0	-6	-12
O=C1C(NS(=O)(=O)c2cccs2)=C(N2CCN(Cc3ccccc3)CC2)C(=O)c2ccccc21	-14	-23	-2	-2	31*	13
COc1ccc(Cl)cc1NC(=O)CN(C)C(=O)c1cc(-c2ccncc2)nc2ccccc12	-8	-25	-2	3	23	27*
S=c1[nH]nc(CN2CCCCC2)n1Cc1ccccc1	-24	-33	-7	-18	43*	6
Cc1c(OCc2ccccc2)c(=O)ccn1Cc1ccc(Cl)cc1	9	-8	-5	-4	-16	1
